Columns and labels:
[1] = (§1) Tmax in Swiss albino mouse at 40 mg/kg, po by LC-MS/MS analysis; assay type: ADME, organism-based; details: Swiss albino, in vivo
Liver [2] = assay: Metabolic stability in human liver microsomes assessed as parent compound remaining at 1 uM after 1 hr; assay type: ADME, microsome
[3] = (§2) Tmax in Sprague-Dawley rat at 40 mg/kg, po by LC-MS/MS analysis; assay type: ADME, organism-based; details: Sprague-Dawley, in vivo
How it was run: (§3)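 Fasted male Sprague-Dawley rats dosed orally at 40–50 mg/kg as a suspension in 0.08% Tween 80/0.5% CMC in water. iv reference was 1 mg/kg in 20% NMP/40% PEG-400 in citrate buffer pH 3. Plasma analysed by LC–MS/MS. F from dose-normalized AUClast.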

Liver [4] = assay: Metabolic stability in CD-1 mouse liver microsomes assessed as parent compound remaining at 1 uM after 1 hr; assay type: ADME, microsome
[5] = AUClast in Sprague-Dawley rat at 1 mg/kg, iv after 24 to 48 hrs by LC-MS/MS analysis; assay type: ADME, organism-based; details: in vivo
How it was run: (§4)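 Fasted male Sprague-Dawley rats. IV dose was 1 mg/kg as a solution in 20% NMP and 40% PEG-400 in citrate buffer (pH 3). Oral dose was 40–50 mg/kg as a suspension in 0.08% Tween 80 and 0.5% CMC in water. Plasma was analysed by LC–MS/MS. AUClast was taken to the last time point (24 or 48 h).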

[6] = (§5) Cmax in Swiss albino mouse at 40 mg/kg, po by LC-MS/MS analysis; assay type: ADME, organism-based; design: dose 40 mg/kg, route oral; details: Swiss albino, in vivo
[7] = Volume of distribution at steady state in Sprague-Dawley rat at 1 mg/kg, iv by LC-MS/MS analysis; assay type: ADME, organism-based; details: in vivo, read-out: Vdss
How it was run: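 Fasted male Sprague-Dawley rats received 1 mg/kg iv as a solution in 20% NMP/40% PEG-400 in citrate buffer pH 3. Plasma concentrations by LC–MS/MS used for PK parameter estimation.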

[8] = (§6) AUClast in Swiss albino mouse at 40 mg/kg, po after 24 to 48 hrs by LC-MS/MS analysis; assay type: ADME, organism-based; details: Swiss albino, in vivo
[9] = Half life in golden Syrian hamster at 50 mg/kg, po by LC-MS/MS analysis; assay type: ADME, organism-based, Mesocricetus auratus; details: in vivo
[10] = Tmax in golden Syrian hamster at 50 mg/kg, po by LC-MS/MS analysis; assay type: ADME, organism-based, Mesocricetus auratus; details: in vivo
[11] = Half life in Swiss albino mouse at 40 mg/kg, po by LC-MS/MS analysis; assay type: ADME, organism-based; details: in vivo
[12] = AUClast in golden Syrian hamster at 50 mg/kg, po after 24 to 48 hrs by LC-MS/MS analysis; assay type: ADME, organism-based, Mesocricetus auratus; details: in vivo
How it was run: (§7)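 Fasted female golden Syrian hamsters. IV dose was 2 mg/kg as a solution in 20% NMP and 40% PEG-400 in citrate buffer (pH 3). Oral dosing at 40–50 mg/kg used PEG-400 as vehicle. Plasma was quantified by LC–MS/MS. AUClast was taken to the last time point (24 or 48 h).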

[13] = Initial concentration in Sprague-Dawley rat at 1 mg/kg, iv by LC-MS/MS analysis; assay type: ADME, organism-based; details: in vivo
How it was run: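 Male Sprague-Dawley rats, fasted, dosed iv at 1 mg/kg as a solution in 20% NMP/40% PEG-400 in citrate buffer (pH 3). Plasma was analysed by LC–MS/MS and C0 was derived with WinNonlin-type PK analysis.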

[14] = Metabolic stability in hamster liver microsomes assessed as parent compound remaining at 1 uM after 1 hr; assay type: ADME, microsome; details: read-out: Stability
[15] = AUClast in Sprague-Dawley rat at 40 mg/kg, po after 24 to 48 hrs by LC-MS/MS analysis; assay type: ADME, organism-based; details: in vivo
[16] = Cmax in golden Syrian hamster at 50 mg/kg, po by LC-MS/MS analysis; assay type: ADME, organism-based, Mesocricetus auratus; design: dose 50 mg/kg, route oral; details: in vivo; how it was run: as §7
[17] = Half life in Sprague-Dawley rat at 40 mg/kg, po by LC-MS/MS analysis; assay type: ADME, organism-based; details: in vivo; how it was run: as §4
[18] = Half life in Sprague-Dawley rat at 1 mg/kg, iv by LC-MS/MS analysis; assay type: ADME, organism-based; details: in vivo; how it was run: as §4
[19] = (§8) Oral bioavailability in Sprague-Dawley rat at 40 mg/kg by LC-MS/MS analysis; assay type: ADME, organism-based; details: Sprague-Dawley, in vivo; how it was run: as §3
[20] = Clearance in Sprague-Dawley rat at 1 mg/kg, iv by LC-MS/MS analysis; assay type: ADME, organism-based; details: in vivo; how it was run: as §4
[21] = (§9) Cmax in Sprague-Dawley rat at 40 mg/kg, po by LC-MS/MS analysis; assay type: ADME, organism-based; design: dose 40 mg/kg, route oral; details: Sprague-Dawley, in vivo; how it was run: as §4
Mus musculus [22] = assay: as §1; assay type: ADME, organism-based; details: in vivo
Rattus norvegicus [23] = assay: as §2; assay type: ADME, organism-based; details: in vivo; how it was run: as §3
[24] = AUClast in golden Syrian hamster at 40 mg/kg, po after 24 to 48 hrs by LC-MS/MS analysis; assay type: ADME, organism-based, Mesocricetus auratus; details: in vivo; how it was run: as §7
Mus musculus [25] = assay: as §5; assay type: ADME, organism-based; design: dose 40 mg/kg, route oral; details: in vivo
Mus musculus [26] = assay: as §6; assay type: ADME, organism-based; details: in vivo
[27] = Half life in golden Syrian hamster at 40 mg/kg, po by LC-MS/MS analysis; assay type: ADME, organism-based, Mesocricetus auratus; details: in vivo
[28] = Half life in golden Syrian hamster at 2 mg/kg, iv by LC-MS/MS analysis; assay type: ADME, organism-based, Mesocricetus auratus; details: in vivo; how it was run: as §7
[29] = Apparent permeability from apical to basolateral side in MDCK cells harboring MDR1 at 2 uM after 150 mins by LC-MS/MS analysis; assay type: ADME, cell-based, Canis lupus familiaris; details: dog
How it was run: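 MDCK-MDR1 monolayers were seeded at 2 × 10^5 cells/cm2 and grown to confluence over 4–7 days. Compound at 2 μM in 0.4% DMSO/HBSS was applied apically or basolaterally. Plates were incubated 150 min at 37 °C, 5% CO2, in triplicate. Quantitation was by LC–MS/MS analyte/internal-standard peak-area ratio.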

[30] = Tmax in golden Syrian hamster at 40 mg/kg, po by LC-MS/MS analysis; assay type: ADME, organism-based, Mesocricetus auratus; details: in vivo
[31] = Octanol/phosphate buffer solution distribution coefficient, log D of the compound at pH 7.4 by LC-MS/MS method; assay type: physicochemical; details: octanol/water
How it was run: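 Shake-flask partition between octanol and 100 mM phosphate buffer pH 7.4 at room temperature, final matrix 1% DMSO. Phases quantified by LC–MS/MS.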

[32] = Initial concentration in golden Syrian hamster at 2 mg/kg, iv by LC-MS/MS analysis; assay type: ADME, organism-based, Mesocricetus auratus; details: in vivo
How it was run: (§10)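 Fasted female golden Syrian hamsters given 2 mg/kg iv as a solution in 20% NMP and 40% PEG-400 in citrate buffer pH 3. Plasma concentrations determined by LC–MS/MS to derive PK parameters.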

Rattus norvegicus [33] = assay: as §8; assay type: ADME, organism-based; details: in vivo; how it was run: as §3
[34] = Volume of distribution at steady state in golden Syrian hamster at 2 mg/kg, iv by LC-MS/MS analysis; assay type: ADME, organism-based, Mesocricetus auratus; details: in vivo, read-out: Vdss; how it was run: as §10
Syrian golden hamster [35] = assay: Oral bioavailability in golden Syrian hamster at 40 mg/kg by LC-MS/MS analysis; assay type: ADME, organism-based, Mesocricetus auratus; details: in vivo
Rattus norvegicus [36] = assay: as §9; assay type: ADME, organism-based; design: dose 40 mg/kg, route oral; details: in vivo; how it was run: as §4
[37] = AUClast in golden Syrian hamster at 2 mg/kg, iv after 24 to 48 hrs by LC-MS/MS analysis; assay type: ADME, organism-based, Mesocricetus auratus; details: in vivo; how it was run: as §7
[38] = Cmax in golden Syrian hamster at 40 mg/kg, po by LC-MS/MS analysis; assay type: ADME, organism-based, Mesocricetus auratus; design: dose 40 mg/kg, route oral; details: in vivo; how it was run: as §7
[39] = Clearance in golden Syrian hamster at 2 mg/kg, iv by LC-MS/MS analysis; assay type: ADME, organism-based, Mesocricetus auratus; details: in vivo
Syrian golden hamster [40] = assay: Oral bioavailability in golden Syrian hamster at 50 mg/kg by LC-MS/MS analysis; assay type: ADME, organism-based, Mesocricetus auratus; details: in vivo

Row | Stability (Liver [2]) [%] | Stability (Liver [4]) [%] | half-life [9] [h] | Tmax [10] [h] | AUC(0-t) [12] [µg·h/mL] | remaining at 1 h, 1 µM [14] [%] | Cmax [16] [ng/mL] | SMILES | AUC(0-t) [5] [µg·h/mL] | Vd [7] [L/kg] | half-life [11] [h] | C0 [13] [ng/mL] | half-life [18] [h] | clearance [20] [mL/min/kg] | half-life [28] [h] | C0 [32] [ng/mL] | Vd [34] [L/kg] | AUC(0-t) [37] [µg·h/mL] | also measured
1 | 90 | 92 | 3.1 | 3.3 | 71 | 48 | 12000 | O=[N+]([O-])c1cn2c(n1)OC[C@H](Oc1ccc(C(F)(F)F)cn1)C2 | 2.47 | 1.5 | 30 | 840 | 2.7 | 6.1 | – | – | – | – | Tmax [1]: 3.1 h; Tmax [3]: 2.7 h; Cmax [6]: 96000 ng/mL; AUC(0-t) [8]: 1780 µg·h/mL; AUC(0-t) [15]: 164 µg·h/mL; half-life [17]: 3.5 h; bioavailability [19]: 100%; Cmax [21]: 18000 ng/mL
2 | 58 | 67 | 17 | 1.7 | 3.4 | 10 | 1100 | O=[N+]([O-])c1cn2c(n1)OC[C@H](OCc1ccc(-c3ccc(F)cc3F)nc1)C2 | – | – | – | – | – | – | 1.4 | 520 | 5.4 | 0.71 | clearance [39]: 59 mL/min/kg; F (Syrian golden hamster [40]): 21%

Row | SMILES | Stability (Liver [2]) [%] | Stability (Liver [4]) [%] | half-life [9] [h] | Tmax [10] [h] | AUC(0-t) [12] [µg·h/mL] | remaining at 1 h, 1 µM [14] [%] | Cmax [16] [ng/mL] | AUC(0-t) [5] [µg·h/mL] | Vd [7] [L/kg] | half-life [11] [h] | C0 [13] [ng/mL] | half-life [18] [h] | clearance [20] [mL/min/kg] | half-life [28] [h] | C0 [32] [ng/mL] | Vd [34] [L/kg] | AUC(0-t) [37] [µg·h/mL] | also measured
3 | O=[N+]([O-])c1cn2c(n1)OC[C@H](Oc1ccc(OC(F)(F)F)cc1)C2 | – | – | – | – | – | 19 | – | 1.51 | 2.7 | 7.8 | 540 | 3 | 11 | 1.4 | 660 | 6.5 | 0.42 | Tmax (Mus musculus [22]): 5.3 h; Tmax (Rattus norvegicus [23]): 6.7 h; AUC(0-t) [24]: 11.2 µg·h/mL; Cmax (Mus musculus [25]): 21000 ng/mL; AUClast (Mus musculus [26]): 272 µg·h/mL; half-life [27]: 2.2 h; Papp [29]: 32.4 ×10⁻⁶ cm/s; Tmax [30]: 3.3 h; logD [31]: 2.59; F (Rattus norvegicus [33]): 100%; F (Syrian golden hamster [35]): 100%; Cmax (Rattus norvegicus [36]): 5200 ng/mL; Cmax [38]: 2100 ng/mL

— ChEMBL document CHEMBL4020832, “Development of (6 R)-2-Nitro-6-[4-(trifluoromethoxy)phenoxy]-6,7-dihydro-5 H-imidazo[2,1- b][1,3]oxazine (DNDI-8219): A New Lead for Visceral Leishmaniasis” (J Med Chem, 2018)
